Activity calls are given as the source filed them. The calls are words filed in the database; no cut-off is given here.
Experiments:
[1] = test system: GM15850; test: Antioxidant activity in FRDA patient derived lymphocyte GM15850 assessed as inhibition of DEM-induced lipid peroxidation at 0.1 to 1 uM pre-incubated for 16 hrs followed by DEM addition for 120 mins by C11-BODIPY581/591 probe based flow cytometry relative to control; assay type: functional, cell-based; conditions: Homo sapiens
In short: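 Cells seeded at 5 × 10^5 cells/mL in RPMI-1640 with 15% fetal calf serum and 2 mM glutamine. Compounds added 16 h at 37 °C, 5% CO2. Then 1 μM C11-BODIPY581/591 in phenol red-free medium, 30 min in the dark. 5 mM DEM for 120 min, PBS wash, FL1-H read (488 nm excitation). 10,000 events. Green median fluorescence reported as % of DEM-treated control, n = 3.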

[2] = test system: GM15850; test: Antioxidant activity in FRDA patient derived lymphocyte GM15850 assessed as suppression of DEM-induced intracellular ROS levels at 2.5 uM pre-incubated for 16 hrs followed by DEM addition for 80 mins by DCFH-DA probe based flow cytometry; assay type: functional, cell-based; conditions: Homo sapiens
In short: (§1)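 Cells (5 × 10^5) pretreated with compound 16 h at 37 °C, then 5 mM DEM for 80 min. Washed, then 10 μM DCFH-DA in PBS with 20 mM glucose for 25 min at 37 °C in the dark. DCF read on FL1-H, 10,000 events. Median fluorescence given as % of DEM-treated control. Duplicates, three independent runs.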

[3] = test system: GM15850; test: Antioxidant activity in FRDA patient derived lymphocyte GM15850 assessed as suppression of DEM-induced intracellular ROS levels at 100 nM pre-incubated for 16 hrs followed by DEM addition for 80 mins by DCFH-DA probe based flow cytometry; assay type: functional, cell-based; conditions: Homo sapiens; in short: as §1
[4] = test system: GM15850; test: Antioxidant activity in FRDA patient derived lymphocyte GM15850 assessed as suppression of DEM-induced intracellular ROS levels pre-incubated for 16 hrs followed by DEM addition for 80 mins by DCFH-DA probe based flow cytometry; assay type: functional, cell-based; conditions: Homo sapiens; in short: as §1
[5] = test system: GM15850; test: Inhibition of DEM-induced collapse of mitochondrial membrane potential in FRDA patient derived lymphocyte GM15850 assessed as intact mitochondrial membrane potential at 100 nM pre-incubated for 16 hrs followed by DEM addition for 120 mins by TMRM dye based flow cytometry (reference value: 91.3 %); assay type: functional, Homo sapiens; set-up: scale not given: the % may be the effect or the level left
In short: (§2)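 Cells (5 × 10^5) pretreated with or without compound for 16 h, then 5 mM DEM for 120 min. Stained with 250 nM TMRM in PBS with 20 mM glucose, 15 min at 37 °C in the dark. FL2-H read, 10,000 events, % cells with high TMRM uptake (intact potential). FCCP as uncoupler control. Means ± SEM of independent experiments run in duplicate.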

[6] = test system: GM15850; test: Inhibition of DEM-induced collapse of mitochondrial membrane potential in FRDA patient derived lymphocyte GM15850 assessed as intact mitochondrial membrane potential at 1000 nM pre-incubated for 16 hrs followed by DEM addition for 120 mins by TMRM dye based flow cytometry (reference value: 91.3 %); assay type: functional, Homo sapiens; set-up: scale not given: the % may be the effect or the level left; in short: as §2
[7] = test system: GM15850; test: Inhibition of DEM-induced collapse of mitochondrial membrane potential in FRDA patient derived lymphocyte GM15850 assessed as intact mitochondrial membrane potential at 2500 nM pre-incubated for 16 hrs followed by DEM addition for 120 mins by TMRM dye based flow cytometry (reference value: 91.3 %); assay type: functional, Homo sapiens; set-up: scale not given: the % may be the effect or the level left; in short: as §2
[8] = test system: GM15850; test: Inhibition of DEM-induced collapse of mitochondrial membrane potential in FRDA patient derived lymphocyte GM15850 assessed as intact mitochondrial membrane potential pre-incubated for 16 hrs followed by DEM addition for 120 mins by TMRM dye based flow cytometry; assay type: functional, cell-based; conditions: Homo sapiens; in short: as §2
[9] = test system: GM15850; test: Effect on mitochondrial membrane potential in FRDA patient derived lymphocyte GM15850 incubated for 16 hrs by TMRM dye based flow cytometry; assay type: cell-based; conditions: human, gm15850, 16 h
[10] = test system: GM15850; test: Increase in total intracellular ATP levels in FRDA patient derived lymphocyte GM15850 grown in galactose medium at 1 uM after 48 hrs by luciferin-luciferase reaction based bioluminescence assay relative to control; assay type: functional, Homo sapiens
In short: (§3)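 Cells at 2 × 10^5 cells/mL in glucose-free RPMI with 25 mM galactose, 10% dialyzed FBS and 2 mM glutamine. Compound exposure 48 h at 37 °C, 5% CO2. Total ATP read by luciferin-luciferase bioluminescence. Expressed as % of untreated control, mean of at least three independent runs; Student's t-test, p ≤ 0.05 versus vehicle.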

[11] = test system: GM15850; test: Increase in total intracellular ATP levels in FRDA patient derived lymphocyte GM15850 grown in galactose medium at 5 uM after 48 hrs by luciferin-luciferase reaction based bioluminescence assay relative to control; assay type: functional, Homo sapiens; in short: as §3
[12] = test system: GM15850; test: Increase in total intracellular ATP levels in FRDA patient derived lymphocyte GM15850 grown in galactose medium at 20 uM after 48 hrs by luciferin-luciferase reaction based bioluminescence assay relative to control; assay type: functional, Homo sapiens; in short: as §3
[13] = test system: GM15850; test: Cytoprotective activity against DEM induced oxidative stress in FRDA patient derived lymphocyte GM15850 assessed as cell viability at 0.5 uM pre-incubated for 16 hrs followed by DEM addition for 6 hrs by calcein AM/EthD-1 staining based flow cytometry; assay type: functional; conditions: Homo sapiens
In short: (§4)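 Seeding 5 × 10^5 cells/mL, compound for 16 h at 37 °C, then 5 mM DEM for 6 h. Cells washed, resuspended in PBS with 25 mM galactose. Stained with 0.1 μM calcein AM and 0.1 μM EthD-1, 15 min at 37 °C in the dark. FL1-H/FL2-H read, 10,000 events. Viability relative to DMSO vehicle control.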

[14] = test system: GM15850; test: Cytoprotective activity against DEM induced oxidative stress in FRDA patient derived lymphocyte GM15850 assessed as cell viability at 0.1 uM pre-incubated for 16 hrs followed by DEM addition for 6 hrs by calcein AM/EthD-1 staining based flow cytometry; assay type: functional; conditions: Homo sapiens; in short: as §4
[15] = Stability in bovine liver microsomes assessed as drug recovery at 25 uM after 30 mins in presence of beta-NADPH by HPLC analysis; assay type: ADME, Bos taurus, Microsome; conditions: cattle, read-out: Drug recovery
In short: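 Freshly prepared bovine liver microsomes at 1 mg/mL protein in 50 mM phosphate buffer pH 7.4 with 5 mM MgCl2. Compound at 25 μM final, reaction started with 1 mM β-NADPH, 30 min at 37 °C, stopped with propanol. Control was deactivated microsomes without NADPH. Reversed-phase HPLC with fluorene internal standard. Reported as % remaining versus control, quadruplicate.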

[16] = test system: GM15850; test: Increase in total intracellular ATP levels in FRDA patient derived lymphocyte GM15850 grown in galactose medium after 48 hrs by luciferin-luciferase reaction based bioluminescence assay; assay type: functional, cell-based; conditions: Homo sapiens; in short: as §3

Structure (SMILES) | remaining at 0.5 h, 25 µM [15] | Activity [16] | Activity [1] | Activity [2] | Activity [3] | Activity [4] | Activity [5] | Activity [6] | Activity [7] | Activity [8] | Activity [9] | Activity [10] | Activity [11] | Activity [12] | Activity [13] | Activity [14]
CCCCCCCCCCCCCCCCc1nc(N2CCCCC2)nc(OC2CCC2)c1O | 72% |  | inactive | Active | inactive | Dose-dependent effect | 7.8% | 32.4% | 62.3% | Dose-dependent effect | Non-Toxic | 99% | 106% | 100% | inactive | inactive
CCCCCCCCCCCCCCCOc1nc(N2CCC2)nc(C)c1O | 62% | Dose-dependent effect | Active |  | Active |  | 88.9% | 82.7% | 77.2% | Dose-dependent effect | Non-Toxic | 96% | 68% | 11% | Active | inactive
CCCCCCCCCCCCCCCCc1nc(N2CCC2)nc(OC2CCC2)c1O | 65% |  | inactive | Active | inactive | Dose-dependent effect | 55% | 66.6% | 83.4% | Dose-dependent effect | Non-Toxic | 98% | 112% | 103% | inactive | inactive
CCCCCCCCCCCCCCCCc1nc(N2CCCC2)nc(OC2CCC2)c1O | 72% |  | inactive | Active | inactive | Dose-dependent effect | 42.5% | 52.3% | 70.4% | Dose-dependent effect | Non-Toxic | 98% | 107% | 102% | inactive | inactive

Continued, in another order:

remaining at 0.5 h, 25 µM [15] | Activity [16] | Structure (SMILES) | Activity [1] | Activity [2] | Activity [3] | Activity [4] | Activity [5] | Activity [6] | Activity [7] | Activity [8] | Activity [9] | Activity [10] | Activity [11] | Activity [12] | Activity [13] | Activity [14]
54% |  | CCCCCCCCCCCCCCCCc1nc(N2CCC2)nc(OCC)c1O | Active |  | Active |  | 88.9% | 87.6% | 88% | Dose-dependent effect | Non-Toxic | 100% | 108% | 96% | Active | inactive
57% |  | CCCCCCCCCCCCCCCCc1nc(N2CCC2)nc(C)c1O | Active |  | Active |  | 91.1% | 86.5% | 83.3% | Dose-dependent effect | Non-Toxic | 109% | 98% | 60% | Active | inactive
76% |  | CCCCCCCCCCCCCCCCc1nc(N2CCC2)nc(OC(C)C)c1O | Active |  | Active |  | 91.5% | 90.4% | 87.5% | Dose-dependent effect | Non-Toxic | 106% | 109% | 95% | Active | inactive
58% |  | CCCCCCCCCCCCCCCCc1nc(N2CCC2)nc(OC)c1O | Active |  | Active |  | 90.5% | 88.8% | 86.8% | Dose-dependent effect | Non-Toxic | 102% | 109% | 74% | Active | inactive
46% |  | CCCCCCCCCCCCCCCCc1nc(N(C)C)nc(OC)c1O | Active |  | Active |  | 92% | 88.3% | 85.8% | Dose-dependent effect | Non-Toxic | 115% | 107% | 88% |  | inactive

— ChEMBL document CHEMBL4428118, “Optimization of pyrimidinol antioxidants as mitochondrial protective agents: ATP production and metabolic stability” (Bioorg Med Chem, 2016)
